According to ChEMBL document CHEMBL1800022, “Structure-activity relationships of a series of analogues of the RFamide-related peptide 26RFa” (J Med Chem, 2011):
Non-standard residues stand in square brackets, D forms with d. Residues, ends and D or L forms follow the SMILES beside them. *: point of attachment. NBn2 = c1ccc(CN(Cc2ccccc2)*)cc1; Cha = N[C@@H](CC1CCCCC1)C(=O)O; Tle = CC(C)(C)[C@H](N)C(=O)O; X3 = C1CCN(N(N2CCCCC2)*)CC1; hSer = N[C@@H](CCO)C(=O)O; Nle = CCCC[C@H](N)C(=O)O; Nva = CCC[C@H](N)C(=O)O; Abu = CC[C@H](N)C(=O)O; NHBn = c1ccc(CN*)cc1; X1 = CCN(Cc1ccccc1)*

Target: T1, Pyroglutamylated RF-amide peptide receptor (Homo sapiens, UniProt Q96P65)
T1 sequence (Q96P65 whole entry): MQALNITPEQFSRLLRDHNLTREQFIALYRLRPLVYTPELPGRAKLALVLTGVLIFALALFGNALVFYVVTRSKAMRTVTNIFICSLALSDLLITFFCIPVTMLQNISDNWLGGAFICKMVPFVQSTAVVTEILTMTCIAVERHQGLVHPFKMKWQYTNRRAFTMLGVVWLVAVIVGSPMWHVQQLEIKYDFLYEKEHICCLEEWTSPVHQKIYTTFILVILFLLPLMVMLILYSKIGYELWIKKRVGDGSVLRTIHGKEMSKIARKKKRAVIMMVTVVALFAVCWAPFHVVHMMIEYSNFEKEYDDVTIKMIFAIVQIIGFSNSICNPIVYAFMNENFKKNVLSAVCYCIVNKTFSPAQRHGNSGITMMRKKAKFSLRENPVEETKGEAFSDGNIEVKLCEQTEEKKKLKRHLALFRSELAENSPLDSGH
Assay: Agonist activity at DYKDDDDK-flagged human GPR103 receptor expressed in CHO-K1 cells co-expressing G-protein alpha16 assessed as stimulation of calcium mobilization after 2 mins by fluorometric analysis
Assay type: functional, cell-based
How it was run: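 CHO-K1 cells stably expressing Gα16 and C-terminally flag-tagged human GPR103 (Geneticin-selected), plated at 40 000 cells/well 24 h before assay. Loaded with 2 μM Fluo-4AM for 1 h, washed, then 30 min in HBSS with 2.5 mM probenecid and 5 mM HEPES. Peptides added at 10^-12 to 10^-5 M final and fluorescence read for 2 min. Triplicates; EC50 from sigmoidal variable-slope fit, at least three experiments.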

| EC50 | SMILES |
| --- | --- |
| 1.47 µM | CC(C)C[C@H](NC(=O)[C@H](Cc1ccccc1)NC(=O)CNC(=O)CN)C(=O)N[C@@H](Cc1ccccc1)C(=O)N[C@@H](CCCN=C(N)N)C(=O)N[C@@H](Cc1ccccc1)C(N)=O (H-GGFLFRF-NH2) |
| 1.09 µM | CCN(Cc1ccccc1)C(=O)[C@H](Cc1ccccc1)NC(=O)[C@H](CCCN=C(N)N)NC(=O)[C@H](Cc1ccccc1)NC(=O)[C@H](CO)NC(=O)[C@H](Cc1ccccc1)NC(=O)CNC(=O)CN (H-GGFSFRF-X1) |
| 1.63 µM | CC(C)[C@H](NC(=O)[C@H](Cc1ccccc1)NC(=O)CNC(=O)CN)C(=O)N[C@@H](Cc1ccccc1)C(=O)N[C@@H](CCCN=C(N)N)C(=O)N[C@@H](Cc1ccccc1)C(N)=O (H-GGFVFRF-NH2) |
| 0.355 µM | CC[C@H](NC(=O)[C@H](Cc1ccccc1)NC(=O)CNC(=O)CN)C(=O)N[C@@H](Cc1ccccc1)C(=O)N[C@@H](CCCNC(=N)N)C(=O)N[C@@H](Cc1ccccc1)C(N)=O (H-GGF[Abu]FRF-NH2) |
| 0.741 µM | CCCC[C@H](NC(=O)[C@H](Cc1ccccc1)NC(=O)CNC(=O)CN)C(=O)N[C@@H](Cc1ccccc1)C(=O)N[C@@H](CCCN=C(N)N)C(=O)N[C@@H](Cc1ccccc1)C(N)=O (H-GGF[Nle]FRF-NH2) |
| 1.82 µM | CC(C)(C)[C@H](NC(=O)[C@H](Cc1ccccc1)NC(=O)CNC(=O)CN)C(=O)N[C@@H](Cc1ccccc1)C(=O)N[C@@H](CCCN=C(N)N)C(=O)N[C@@H](Cc1ccccc1)C(N)=O (H-GGF[Tle]FRF-NH2) |
| 0.374 µM | N=C(N)NCCC[C@H](NC(=O)[C@H](Cc1ccccc1)NC(=O)[C@H](CCO)NC(=O)[C@H](Cc1ccccc1)NC(=O)CNC(=O)CN)C(=O)N[C@@H](Cc1ccccc1)C(N)=O (H-GGF[hSer]FRF-NH2) |

Continued, compound first:

| SMILES | EC50 |
| --- | --- |
| C[C@H](NC(=O)CNC(=O)CN)C(=O)N[C@@H](CO)C(=O)N[C@@H](Cc1ccccc1)C(=O)N[C@@H](CCCNC(=N)N)C(=O)N[C@@H](Cc1ccccc1)C(N)=O (H-GGASFRF-NH2) | 1.33 µM |
| C[C@H](NC(=O)[C@H](Cc1ccccc1)NC(=O)CNC(=O)CN)C(=O)N[C@@H](Cc1ccccc1)C(=O)N[C@@H](CCCNC(=N)N)C(=O)N[C@@H](Cc1ccccc1)C(N)=O (H-GGFAFRF-NH2) | 1.31 µM |
| NCC(=O)NCC(=O)N[C@@H](Cc1ccccc1)C(=O)N[C@@H](CO)C(=O)N[C@@H](Cc1ccccc1)C(=O)N[C@@H](CCCN=C(N)N)C(=O)N[C@@H](Cc1ccccc1)C(=O)N(N1CCCCC1)N1CCCCC1 (H-GGFSFRF-X3) | 1.2 µM |
| N=C(N)NCCC[C@H](NC(=O)[C@H](Cc1ccccc1)NC(=O)[C@H](CC1CCCCC1)NC(=O)[C@H](Cc1ccccc1)NC(=O)CNC(=O)CN)C(=O)N[C@@H](Cc1ccccc1)C(N)=O (H-GGF[Cha]FRF-NH2) | 1.1 µM |
| CCC[C@H](NC(=O)[C@H](Cc1ccccc1)NC(=O)CNC(=O)CN)C(=O)N[C@@H](Cc1ccccc1)C(=O)N[C@@H](CCCNC(=N)N)C(=O)N[C@@H](Cc1ccccc1)C(N)=O (H-GGF[Nva]FRF-NH2) | 0.233 µM |
| N=C(N)NCCC[C@H](NC(=O)[C@H](Cc1ccccc1)NC(=O)[C@H](CO)NC(=O)[C@H](Cc1ccccc1)NC(=O)CNC(=O)CNC(=O)[C@H](CCCCN)NC(=O)[C@H](CCCCN)NC(=O)[C@H](CCCNC(=N)N)NC(=O)[C@H](CO)NC(=O)[C@H](Cc1ccc(O)cc1)NC(=O)CN)C(=O)N[C@@H](Cc1ccccc1)C(N)=O (H-GYSRKKGGFSFRF-NH2) | 0.185 µM |
| NCCCC[C@H](N)C(=O)NCC(=O)NCC(=O)N[C@@H](Cc1ccccc1)C(=O)N[C@@H](CO)C(=O)N[C@@H](Cc1ccccc1)C(=O)N[C@@H](CCCN=C(N)N)C(=O)N[C@@H](Cc1ccccc1)C(N)=O (H-KGGFSFRF-NH2) | 1.71 µM |
| NCCCC[C@H](NC(=O)[C@H](CCCCN)NC(=O)[C@H](CCCN=C(N)N)NC(=O)[C@H](CO)NC(=O)[C@H](Cc1ccc(O)cc1)NC(=O)CNC(=O)[C@@H](N)CC(N)=O)C(=O)NCC(=O)NCC(=O)N[C@@H](Cc1ccccc1)C(=O)N[C@@H](CO)C(=O)N[C@@H](Cc1ccccc1)C(=O)N[C@@H](CCCN=C(N)N)C(=O)N[C@@H](Cc1ccccc1)C(N)=O (H-NGYSRKKGGFSFRF-NH2) | 0.0953 µM |
| CC(C)C[C@H](NC(=O)[C@H](CCC(=O)O)NC(=O)[C@H](CCC(=O)O)NC(=O)[C@H](C)NC(=O)[C@H](CC(C)C)NC(=O)[C@@H](N)CC(N)=O)C(=O)N[C@@H](CC(N)=O)C(=O)NCC(=O)N[C@@H](Cc1ccc(O)cc1)C(=O)N[C@@H](CO)C(=O)N[C@@H](CCCNC(=N)N)C(=O)N[C@@H](CCCCN)C(=O)N[C@@H](CCCCN)C(=O)NCC(=O)NCC(=O)N[C@@H](Cc1ccccc1)C(=O)N[C@@H](CO)C(=O)N[C@@H](Cc1ccccc1)C(=O)N[C@@H](CCCNC(=N)N)C(=O)N[C@@H](Cc1ccccc1)C(N)=O (H-NLAEELNGYSRKKGGFSFRF-NH2) | 0.0302 µM |
| CC(C)C[C@H](NC(=O)[C@@H]1CCCN1)C(=O)NCC(=O)N[C@@H](CC(N)=O)C(=O)N[C@@H](CC(C)C)C(=O)N[C@@H](C)C(=O)N[C@@H](CCC(=O)O)C(=O)N[C@@H](CCC(=O)O)C(=O)N[C@@H](CC(C)C)C(=O)N[C@@H](CC(N)=O)C(=O)NCC(=O)N[C@@H](Cc1ccc(O)cc1)C(=O)N[C@@H](CO)C(=O)N[C@@H](CCCN=C(N)N)C(=O)N[C@@H](CCCCN)C(=O)N[C@@H](CCCCN)C(=O)NCC(=O)NCC(=O)N[C@@H](Cc1ccccc1)C(=O)N[C@@H](CO)C(=O)N[C@@H](Cc1ccccc1)C(=O)N[C@@H](CCCN=C(N)N)C(=O)N[C@@H](Cc1ccccc1)C(N)=O (H-PLGNLAEELNGYSRKKGGFSFRF-NH2) | 0.0432 µM |
| N=C(N)NCCC[C@H](NC(=O)[C@H](Cc1ccccc1)NC(=O)[C@H](CO)NC(=O)[C@H](Cc1ccccc1)NC(=O)CNC(=O)CNC(=O)[C@H](CCCCN)NC(=O)[C@H](CCCCN)NC(=O)[C@@H](N)CCCNC(=N)N)C(=O)N[C@@H](Cc1ccccc1)C(N)=O (H-RKKGGFSFRF-NH2) | 0.282 µM |
| NCCCC[C@H](NC(=O)[C@H](CCCCN)NC(=O)[C@H](CCCN=C(N)N)NC(=O)[C@@H](N)CO)C(=O)NCC(=O)NCC(=O)N[C@@H](Cc1ccccc1)C(=O)N[C@@H](CO)C(=O)N[C@@H](Cc1ccccc1)C(=O)N[C@@H](CCCN=C(N)N)C(=O)N[C@@H](Cc1ccccc1)C(N)=O (H-SRKKGGFSFRF-NH2) | 0.237 µM |
| CC(C)C[C@H](NC(=O)[C@H](CC(N)=O)NC(=O)CNC(=O)[C@H](CC(C)C)NC(=O)[C@@H]1CCCN1C(=O)CNC(=O)[C@H](CO)NC(=O)[C@@H](N)[C@@H](C)O)C(=O)N[C@@H](C)C(=O)N[C@@H](CCC(=O)O)C(=O)N[C@@H](CCC(=O)O)C(=O)N[C@@H](CC(C)C)C(=O)N[C@@H](CC(N)=O)C(=O)NCC(=O)N[C@@H](Cc1ccc(O)cc1)C(=O)N[C@@H](CO)C(=O)N[C@@H](CCCNC(=N)N)C(=O)N[C@@H](CCCCN)C(=O)N[C@@H](CCCCN)C(=O)NCC(=O)NCC(=O)N[C@@H](Cc1ccccc1)C(=O)N[C@@H](CO)C(=O)N[C@@H](Cc1ccccc1)C(=O)N[C@@H](CCCNC(=N)N)C(=O)NCc1ccccc1 (H-TSGPLGNLAEELNGYSRKKGGFSFR-NHBn) | 0.067 µM |
| CC(C)C[C@H](NC(=O)[C@H](CC(N)=O)NC(=O)CNC(=O)[C@H](CC(C)C)NC(=O)[C@@H]1CCCN1C(=O)CNC(=O)[C@H](CO)NC(=O)[C@@H](N)[C@@H](C)O)C(=O)N[C@@H](C)C(=O)N[C@@H](CCC(=O)O)C(=O)N[C@@H](CCC(=O)O)C(=O)N[C@@H](CC(C)C)C(=O)N[C@@H](CC(N)=O)C(=O)NCC(=O)N[C@@H](Cc1ccc(O)cc1)C(=O)N[C@@H](CO)C(=O)N[C@@H](CCCNC(=N)N)C(=O)N[C@@H](CCCCN)C(=O)N[C@@H](CCCCN)C(=O)NCC(=O)NCC(=O)N[C@@H](Cc1ccccc1)C(=O)N[C@@H](CO)C(=O)N[C@@H](Cc1ccccc1)C(=O)N[C@@H](CCCNC(=N)N)C(=O)N[C@@H](Cc1ccccc1)C(=O)N(Cc1ccccc1)Cc1ccccc1 (H-TSGPLGNLAEELNGYSRKKGGFSFRF-NBn2) | 0.166 µM |
| CC(C)C[C@H](NC(=O)[C@H](CC(N)=O)NC(=O)CNC(=O)[C@H](CC(C)C)NC(=O)[C@@H]1CCCN1C(=O)CNC(=O)[C@H](CO)NC(=O)[C@@H](N)[C@@H](C)O)C(=O)N[C@@H](C)C(=O)N[C@@H](CCC(=O)O)C(=O)N[C@@H](CCC(=O)O)C(=O)N[C@@H](CC(C)C)C(=O)N[C@@H](CC(N)=O)C(=O)NCC(=O)N[C@@H](Cc1ccc(O)cc1)C(=O)N[C@@H](CO)C(=O)N[C@@H](CCCNC(=N)N)C(=O)N[C@@H](CCCCN)C(=O)N[C@@H](CCCCN)C(=O)NCC(=O)NCC(=O)N[C@@H](Cc1ccccc1)C(=O)N[C@@H](CO)C(=O)N[C@@H](Cc1ccccc1)C(=O)N[C@@H](CCCNC(=N)N)C(=O)N[C@@H](Cc1ccccc1)C(N)=O (H-TSGPLGNLAEELNGYSRKKGGFSFRF-NH2) | 0.0104 µM |
| CC(C)C[C@H](NC(=O)[C@H](CC(N)=O)NC(=O)CNC(=O)[C@H](CC(C)C)NC(=O)[C@@H]1CCCN1C(=O)CNC(=O)[C@H](CO)NC(=O)[C@@H](N)[C@@H](C)O)C(=O)N[C@@H](C)C(=O)N[C@@H](CCC(=O)O)C(=O)N[C@@H](CCC(=O)O)C(=O)N[C@@H](CC(C)C)C(=O)N[C@@H](CC(N)=O)C(=O)NCC(=O)N[C@@H](Cc1ccc(O)cc1)C(=O)N[C@@H](CO)C(=O)N[C@@H](CCCN=C(N)N)C(=O)N[C@@H](CCCCN)C(=O)N[C@@H](CCCCN)C(=O)NCC(=O)NCC(=O)N[C@@H](Cc1ccccc1)C(=O)N[C@@H](CO)C(=O)N[C@@H](Cc1ccccc1)C(=O)N[C@@H](CCCN=C(N)N)C(=O)N[C@@H](Cc1ccccc1)C(=O)NCc1ccccc1 (H-TSGPLGNLAEELNGYSRKKGGFSFRF-NHBn) | 0.039 µM |
